Experimental data from ChEMBL document CHEMBL5029161, “Synthetic Neutralizing Peptides Inhibit the Host Cell Binding of Spike Protein and Block Infection of SARS-CoV-2” (J Med Chem, 2021).
Active and inactive are the calls of the source. The rule behind the calls is not given here.

Tests used:
[1] = Binding affinity to the recombinant SARS-Cov-2 Spike protein subunit S1 by QCM-D measurement; set-up: species or system Severe acute respiratory syndrome coronavirus 2
How it was run: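 Peptides were thiolated and coated onto 5 MHz gold QCM-D sensors for 30 min at room temperature. Recombinant S1 protein then flowed over as mobile phase at 300 μL/min, 37 °C, in PBS. Kd came from nonlinear regression of saturated binding mass (Δm) against […] (nM).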

A549 [2] = test: Cytotoxicity against human A549 cells assessed as cell viability at 0.001 to 100 uM measured after 48 hrs using CCK-8 assay; assay type: cell-based; conditions: a549, 48 h, dose 0.001-100 µM
How it was run: (§1)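 A549 cells were grown in McCoy-5A with 10% FBS. They were exposed to peptides at 1 nM–100 μM (tenfold steps) for 48 h, with medium alone as control. After a PBS wash, CCK-8 was added and incubated at 37 °C. OD was read at 450/630 nm and normalised to control, n = 3.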

293T/ACE2 [3] = test: Cytotoxicity against human 293T/ACE2 cells assessed as cell viability at 0.001 to 100 uM measured after 48 hrs using CCK-8 assay; assay type: functional, cell-based; conditions: dose 0.001-100 µM
How it was run: as §1, with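 “293T-ACE2⁺” for “A549”, “high-glucose DMEM” for “McCoy-5A”, “FBS and 500 μg/mL hygromycin.” for “FBS.”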

A549 [4] = test: Inhibition of recombinant SARS-Cov-2 Spike protein subunit S1 binding to human A549 cells preincubated for 1 hr by Western blot analysis; assay type: cell-based; conditions: Severe acute respiratory syndrome coronavirus 2
How it was run: (§2)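 Recombinant S1 protein was preincubated with peptides for 1 h at 37 °C, then added to A549 or 293T-ACE2⁺ cells for 1 h. Cells were washed, lysed in RIPA with PMSF and phosphatase inhibitor, and equal protein was run on SDS-PAGE. Blots on PVDF were probed with anti-S1 rabbit pAb, with ACTB as loading reference, and detected by chemiluminescence.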

293T/ACE2 [5] = test: Inhibition of recombinant SARS-Cov-2 Spike protein subunit S1 binding to human 293T/ACE2 cells preincubated for 1 hr by Western blot analysis; assay type: cell-based; conditions: Severe acute respiratory syndrome coronavirus 2; how it was run: as §2
293T/ACE2 [6] = test: Inhibition of Spike protein subunit S in SARS-CoV-2 pseudovirus assessed as inhibition of infection in human 293T/ACE2 cells by measuring decrease in luciferase activity at 0.000001 to 100 uM pretreated for 1 hr; assay type: cell-based; conditions: Severe acute respiratory syndrome coronavirus 2, dose lower 1e-06 µM, dose upper 100.0 µM
How it was run: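 The pseudovirus was HIV-1-based, bought ready-made, and carried S protein with luciferase and GFP reporters. It was pre-mixed with serially diluted peptides (1 pM–100 μM) for 1 h at 37 °C, then added to 293T-ACE2⁺ cells for 1 h. Medium was then replaced, followed by 47 h further culture. Infection rate was derived from luciferase activity.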

293T/ACE2 [7] = test: Inhibition of Spike protein subunit S in SARS-CoV-2 pseudovirus assessed as inhibition of infection in human 293T/ACE2 cells by measuring decrease in fluorescence intensity at 0.000001 to 100 uM pretreated for 1 hr; assay type: cell-based; conditions: Severe acute respiratory syndrome coronavirus 2, dose lower 1e-06 µM, dose upper 100.0 µM
How it was run: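 A bought-in HIV-1-based S-pseudotyped reporter virus expressing GFP was preincubated with serially diluted peptides for 1 h at 37 °C. It was then applied to 293T-ACE2⁺ cells for 1 h and replaced with fresh medium, followed by 47 h more culture. Cellular GFP fluorescence intensity was observed.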

Substance	Kd [1] [nM]	Activity (A549 [2])	Activity (293T/ACE2 [3])	inhibition (A549 [4])	inhibition (293T/ACE2 [5])	inhibition (293T/ACE2 [6])	inhibition (293T/ACE2 [7])
H-GDGVYYPRDVFDSSVLDSTQR-OH	5.6	Non-Toxic	Not toxic	Active	Active	Active	Active
H-GDLFDDSNLDPFRDRISTRR-OH	37.5	Non-Toxic	Not toxic	Active	Active	Active	Active
H-GDRIARTTRAVDRPQTLRR-OH	76.9	Non-Toxic	Not toxic	Active	Active	Active	Active
